# Reference: ChEMBL document CHEMBL1275265, “Synthesis and biological evaluation of N-antipyrine-4-substituted amino-3-chloromaleimide derivatives” (Eur J Med Chem, 2010)
# The source made the active and inactive calls. The calls are words filed in the database; no cut-off is given here.
# What was measured:
# Salmonella typhimurium = experiment: Antibacterial activity against Salmonella Typhimurium ATCC 14028 at < 100 ug/mL by agar dilution method; assay type: functional, organism-based; conditions: Salmonella enterica subsp. enterica serovar Typhimurium
# How it was run: (§1)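 Agar dilution on 1 mL Mueller-Hinton agar slants. Compounds were serially two-fold diluted in DMSO (final DMSO ≤2%) to give 10–100 µg/mL in the medium. Bacteria were grown on MHA at 35 °C for 24 h, suspended in 0.86% saline at 1.5 × 10^8 cell/mL (0.5 McFarland), and 1 µL was added per slant. Slants were incubated at 35 °C. Drug-free blank included; each assay run three times; MIC recorded.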
# Proteus mirabilis = experiment: Antibacterial activity against Proteus mirabilis ATCC 25933 at < 100 ug/mL by agar dilution method; assay type: functional, organism-based; how it was run: as §1
# [1] = system: Staphylococcus saprophyticus; experiment: Antibacterial activity against Staphylococcus saprophyticus ATCC 35552 at < 100 ug/mL by agar dilution method; assay type: functional, organism-based; how it was run: as §1
# Streptococcus agalactiae = experiment: Antibacterial activity against Streptococcus agalactiae ATCC 13813 at < 100 ug/mL by agar dilution method; assay type: functional; how it was run: as §1
# Pseudomonas aeruginosa = experiment: Antibacterial activity against Pseudomonas aeruginosa ATCC 27853 at < 100 ug/mL by agar dilution method; assay type: functional, organism-based; how it was run: as §1
# Staphylococcus aureus = experiment: Antibacterial activity against Staphylococcus aureus ATCC 6538P at < 100 ug/mL by agar dilution method; assay type: functional, organism-based; how it was run: as §1
# Bacillus cereus = experiment: Antibacterial activity against Bacillus cereus ATCC 14579 at < 100 ug/mL by agar dilution method; assay type: functional; how it was run: as §1
# Bacillus subtilis = experiment: Antibacterial activity against Bacillus subtilis ATCC 23858 at < 100 ug/mL by agar dilution method; assay type: functional, organism-based; how it was run: as §1
# Enterobacter cloacae = experiment: Antibacterial activity against Enterobacter cloacae ATCC 35030 at < 100 ug/mL by agar dilution method; assay type: functional, organism-based; how it was run: as §1
# Escherichia coli = experiment: Antibacterial activity against Escherichia coli ATCC 11775 at < 100 ug/mL by agar dilution method; assay type: functional, organism-based; how it was run: as §1
# [2] = Toxicity in Artemia salina assessed as mortality after 24 hrs; assay type: organism-based; conditions: in vivo
# How it was run: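 Artemia salina hatched at pH 9.0 (Na2CO3), 25 °C, strong aeration, continuous light (2000 Lux). Phototropic nauplii were collected about 12 h after hatching, and groups of 10 were exposed per well to various compound concentrations for 24 h. Survivors were counted and % deaths calculated.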
# Mus musculus [3] = experiment: Antinociceptive activity in Swiss mouse assessed as inhibition of acetic acid-induced writhing at 10 mg/kg, ip administered 30 mins before acetic acid challenge measured after 20 mins relative to control; assay type: functional; conditions: route intraperitoneal
# How it was run: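 Mice were given 10 mg/kg i.p. in Tween 80/0.9% NaCl (Tween ≤5%) 30 min before i.p. 0.6% acetic acid, at 20–22 °C. Abdominal constrictions plus hind-limb stretching were counted cumulatively over 20 min in individual funnels. Groups of six, randomized and blinded. Inhibition was calculated versus vehicle controls (10 ml/kg i.p.); ANOVA with Dunnett's test.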
# Mus musculus [4] = experiment: Antinociceptive activity in Swiss mouse assessed as inhibition of acetic acid-induced abdominal contraction at 0.1 to 100 mg/kg, ip administered 30 mins before acetic acid challenge measured after 20 mins relative to control; assay type: functional, Abdominal cavity; conditions: dose mg/kg 0.1-100; route intraperitoneal
# How it was run: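 Writhing dose-response in mice: compounds at 0.1–10 mg/kg and standard drugs at 10–100 mg/kg, i.p. in Tween 80/saline, 30 min before i.p. 0.6% acetic acid. Constrictions and stretches were counted for 20 min at 20–22 °C, with six to eight animals per group. ID50 (dose halving the response versus control) was given as geometric mean with 95% confidence limits.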
# Aspergillus fumigatus = experiment: Antifungal activity against Aspergillus fumigatus ATCC 26934 by agar dilution method; assay type: functional
# How it was run: (§2)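 Filamentous fungi (hyalohyphomycetes, dermatophytes) were grown on SDA. Spore suspensions were set to 1.0–5.0 × 10^6 spores/mL by hemocytometer count. 1 µL was inoculated onto 1 mL SDA slants holding compound at 10–100 µg/mL (two-fold DMSO dilutions, final DMSO ≤2%), then incubated at 28–30 °C. Drug-free blank and ketoconazole control included; repeated three times; MIC determined.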
# Cryptococcus neoformans = experiment: Antifungal activity against Cryptococcus neoformans ATCC 32264 by agar dilution method; assay type: functional
# How it was run: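 Yeasts were grown on Sabouraud dextrose agar and adjusted to 1.0–5.0 × 10^6 cell/mL (0.5 McFarland). Agar dilution used 1 mL SDA slants holding two-fold DMSO dilutions of compound at 10–100 µg/mL, with final DMSO ≤2%. 1 µL of inoculum was added per slant, then incubated at 35 °C. Drug-free blank and ketoconazole positive control included; triplicate runs; MIC read.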
# Nannizzia gypsea = experiment: Antifungal activity against Microsporum gypseum C115 by agar dilution method; assay type: functional; how it was run: as §2
# Rhizopus = experiment: Antifungal activity against Rhizopus CL35 by agar dilution method; assay type: functional; how it was run: as §2
# [5] = system: Trichophyton mentagrophytes; experiment: Antifungal activity against Trichophyton mentagrophytes ATCC 9972 by agar dilution method; assay type: functional; how it was run: as §2
# Trichophyton rubrum = experiment: Antifungal activity against Trichophyton rubrum C137 by agar dilution method; assay type: functional; how it was run: as §2
SMILES,Activity (Salmonella typhimurium),Activity (Proteus mirabilis),Activity [1],Activity (Streptococcus agalactiae),Activity (Pseudomonas aeruginosa),Activity (Staphylococcus aureus),Activity (Bacillus cereus),Activity (Bacillus subtilis),Activity (Enterobacter cloacae),Activity (Escherichia coli),LC50 at 24 h [2] [µg/mL],inhibition in vivo at 10 mg/kg (Mus musculus [3]) [%],inhibition (INH) (Mus musculus [4]) [%],MIC (Aspergillus fumigatus) [µg/mL],MIC (Cryptococcus neoformans) [µg/mL],MIC (Nannizzia gypsea) [µg/mL],MIC (Rhizopus) [µg/mL],MIC [5] [µg/mL],MIC (Trichophyton rubrum) [µg/mL]
Cc1c(N2C(=O)C(Cl)=C(Nc3cccc(C(=O)O)c3)C2=O)c(=O)n(-c2ccccc2)n1C,inactive,inactive,inactive,inactive,inactive,inactive,inactive,inactive,inactive,inactive,> 1000,33.9,,,,,,,
Cc1c(N2C(=O)C(Cl)=C(Nc3cccc([N+](=O)[O-])c3)C2=O)c(=O)n(-c2ccccc2)n1C,inactive,inactive,inactive,inactive,inactive,inactive,inactive,inactive,inactive,inactive,> 1000,29.5,,,,,,,
Cc1c(N2C(=O)C(Cl)=C(Nc3ccc(C(=O)O)cc3)C2=O)c(=O)n(-c2ccccc2)n1C,inactive,inactive,inactive,inactive,inactive,inactive,inactive,inactive,inactive,inactive,> 1000,63.6,,,,,,,
Cc1c(N2C(=O)C(Cl)=C(N3CCCCC3)C2=O)c(=O)n(-c2ccccc2)n1C,inactive,inactive,inactive,inactive,inactive,inactive,inactive,inactive,inactive,inactive,> 1000,84.6,,,,,,,
Cc1cc(C)cc(NC2=C(Cl)C(=O)N(c3c(C)n(C)n(-c4ccccc4)c3=O)C2=O)c1,inactive,inactive,inactive,inactive,inactive,inactive,inactive,inactive,inactive,inactive,> 1000,68.4,,,,,,,
Cc1c(N2C(=O)C(Cl)=C(NCCc3ccccc3)C2=O)c(=O)n(-c2ccccc2)n1C,inactive,inactive,inactive,inactive,inactive,inactive,inactive,inactive,inactive,inactive,> 1000,81.8,,,,,,,
COc1ccc(NC2=C(Cl)C(=O)N(c3c(C)n(C)n(-c4ccccc4)c3=O)C2=O)cc1,inactive,inactive,inactive,inactive,inactive,inactive,inactive,inactive,inactive,inactive,> 1000,31.2,,,,,,,
COc1cccc(NC2=C(Cl)C(=O)N(c3c(C)n(C)n(-c4ccccc4)c3=O)C2=O)c1,inactive,inactive,inactive,inactive,inactive,inactive,inactive,inactive,inactive,inactive,> 1000,56.7,,,,,,,
Cc1c(N(C)CS(=O)(=O)[O-])c(=O)n(-c2ccccc2)n1C.[Na+] [DIPYRONE SODIUM],,,,,,,,,,,,33,54,,,,,,
Cc1c(N2C(=O)C(Cl)=C(N3CCN(c4ccccn4)CC3)C2=O)c(=O)n(-c2ccccc2)n1C,inactive,inactive,inactive,inactive,inactive,inactive,inactive,inactive,inactive,inactive,> 1000,77.7,,,,,,,
Cc1c(N2C(=O)C(Cl)=C(Nc3cccc(Cl)c3)C2=O)c(=O)n(-c2ccccc2)n1C,inactive,inactive,inactive,inactive,inactive,inactive,inactive,inactive,inactive,inactive,86.2,38.9,,,,,,,
COc1cc(NC2=C(Cl)C(=O)N(c3c(C)n(C)n(-c4ccccc4)c3=O)C2=O)cc(OC)c1,inactive,inactive,inactive,inactive,inactive,inactive,inactive,inactive,inactive,inactive,249,72,,,,,,,
Cc1cccc(NC2=C(Cl)C(=O)N(c3c(C)n(C)n(-c4ccccc4)c3=O)C2=O)c1,inactive,inactive,inactive,inactive,inactive,inactive,inactive,inactive,inactive,inactive,90.5,49.7,,,,,,,
Cc1c(N2C(=O)C(Cl)=C(c3ccc[nH]3)C2=O)c(=O)n(-c2ccccc2)n1C,inactive,inactive,inactive,inactive,inactive,inactive,inactive,inactive,inactive,inactive,> 1000,23.3,,,,,,,
Cc1ccc(NC2=C(Cl)C(=O)N(c3c(C)n(C)n(-c4ccccc4)c3=O)C2=O)cc1,inactive,inactive,inactive,inactive,inactive,inactive,inactive,inactive,inactive,inactive,> 1000,33.6,,,,,,,
CC(=O)N1CCN(c2ccc(OCC3COC(Cn4ccnc4)(c4ccc(Cl)cc4Cl)O3)cc2)CC1 (stereo unspecified) [KETOCONAZOLE],,,,,,,,,,,,,,7,5,6,15,8,3
